For one data set, the target named is Ephrin type-B receptor 4 (Homo sapiens, UniProt P54760). The data set can be described thus: Inhibition of EPHB4 (unknown origin).
Data set [1] has as its target Glycogen synthase kinase-3 beta (Homo sapiens, UniProt P49841). Briefly: Inhibition of GSK3B (unknown origin).
The target in data set [2] is Calcium/calmodulin-dependent protein kinase type IV (Homo sapiens, UniProt Q16566). Briefly: Inhibition of CAMK4 (unknown origin).
In the next data set the test system is THP-1. Briefly: Inhibition of LPS-induced TNFalpha production in human THP1 cells pre-incubated for 30 mins before LPS challenge measured 3 hrs after LPS addition.
Data set [3] has as its target T1, MAP kinase-activated protein kinase 2 (Homo sapiens, UniProt P49137). The data set can be described thus: Inhibition of MK2 in human THP1 cells assessed as reduction in LPS-induced HSP27 Ser78 phosphorylation after 60 mins. Format: cell-based, THP-1.
Target sequence in this assay (P49137 whole entry): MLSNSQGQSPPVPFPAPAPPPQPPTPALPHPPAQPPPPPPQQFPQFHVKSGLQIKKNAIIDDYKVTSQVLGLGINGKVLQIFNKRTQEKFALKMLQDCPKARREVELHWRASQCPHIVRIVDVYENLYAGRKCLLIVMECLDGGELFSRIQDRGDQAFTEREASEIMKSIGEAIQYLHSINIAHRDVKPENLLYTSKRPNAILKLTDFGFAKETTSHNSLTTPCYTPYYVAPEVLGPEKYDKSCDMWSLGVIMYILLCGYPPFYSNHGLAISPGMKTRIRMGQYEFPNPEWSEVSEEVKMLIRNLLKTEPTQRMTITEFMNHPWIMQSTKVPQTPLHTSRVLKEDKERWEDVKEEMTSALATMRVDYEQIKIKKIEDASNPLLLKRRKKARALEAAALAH
A short description of data set [4]: Protein binding in human plasma. Format: ADME, cell-free. The note with it: read-out: PPB (converted).
Data set [5] in a line: Permeability in human Caco2 cells. Format: ADME, cell-based. The note with it: Caco-2, read-out: permeability.
Data set [6] can be described thus: AUC (0 to 6 hrs) in Sprague-Dawley rat at 10 mg/kg, po. Format: ADME, organism-based. Details: time < 6 hr, dose 10 mg/kg, route oral. The note with it: plasma. Put shortly:
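Sprague–Dawley rats were dosed orally with the compound in 20% HPBCD vehicle. AUC was calculated over 0 to 6 h.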

Data set [7] deals with T1, MAP kinase-activated protein kinase 2. Briefly: Inhibition of MK2 (unknown origin) incubated for 30 mins by MK2 IMAP assay.
Target sequence in this assay (P49137 whole entry): as above
Data set [8] has the same target. Briefly: Non-ATP competitive inhibition of MK2 (unknown origin) incubated for 30 mins in presence of 1 uM and 100 uM ATP by MK2 IMAP assay. Put shortly:
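Inhibitor, ATP and MK2 (final 50 pM) were preincubated 30 min. TAMRA-labelled peptide (final 100 nM) was added for 30 min; final DMSO was 1%. Progressive binding reagent stopped the reaction (30 min); read at ex 530/em 580 nm. Values are means of duplicates or triplicates.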
Target sequence in this assay (P49137 whole entry, looked up): as the sequence (P49137 whole entry) above

The target of data set [9] is Receptor-type tyrosine-protein kinase FLT3 (Homo sapiens, UniProt P36888). The data set can be described thus: Inhibition of FLT3 (unknown origin).
For data set [10], the target named is Serine/threonine-protein kinase PLK3 (Homo sapiens, UniProt Q9H4B4). Briefly: Inhibition of PLK3 (unknown origin).
The target of data set [11] is Casein kinase I isoform delta (Homo sapiens, UniProt P48730). Briefly: Inhibition of CSNK1D (unknown origin).
Data set [12] concerns the target Serine/threonine-protein kinase Nek2 (Homo sapiens, UniProt P51955). Briefly: Inhibition of NEK2 (unknown origin).
Data set [13] concerns the target Protein kinase C alpha type (Homo sapiens, UniProt P17252). Briefly: Inhibition of PKCA (unknown origin).
Data set [14] deals with Interleukin-1 receptor-associated kinase 4 (Homo sapiens, UniProt Q9NWZ3). Briefly: Inhibition of IRAK4 (unknown origin).
Data set [15] concerns the target RAC-alpha serine/threonine-protein kinase (Homo sapiens, UniProt P31749). Briefly: Inhibition of AKT1 (unknown origin).
Data set [16] has as its target Inhibitor of nuclear factor kappa-B kinase subunit beta (Homo sapiens, UniProt O14920). The data set can be described thus: Inhibition of IKKB (unknown origin).
The target of data set [17] is Cyclin-dependent kinase 2 (Homo sapiens, UniProt P24941). The data set can be described thus: Inhibition of CDK2 (unknown origin).
Data set [18] deals with Ribosomal protein S6 kinase alpha-3 (Homo sapiens, UniProt P51812). The data set can be described thus: Inhibition of RSK2 (unknown origin).
In data set [19] the target is Rho-associated protein kinase 2 (Homo sapiens, UniProt O75116). Briefly: Inhibition of ROCK2 (unknown origin).
Data set [20] addresses Tyrosine-protein kinase JAK2 (Homo sapiens, UniProt O60674). Briefly: Inhibition of JAK2 (unknown origin).
Data set [21] addresses Vascular endothelial growth factor receptor 2 (Homo sapiens, UniProt P35968). Briefly: Inhibition of KDR (unknown origin).
The target of data set [22] is Hepatocyte growth factor receptor (Homo sapiens, UniProt P08581). The data set can be described thus: Inhibition of MET (unknown origin).
Data set [23] concerns the target Testis-specific serine/threonine-protein kinase 2 (Homo sapiens, UniProt Q96PF2). The data set can be described thus: Inhibition of TSSK2 (unknown origin).
The target in data set [24] is Serine/threonine-protein kinase 3 (Homo sapiens, UniProt Q13188). Briefly: Inhibition of MST2 (unknown origin).
Data set [25] addresses Tyrosine-protein kinase Lck (Homo sapiens, UniProt P06239). Briefly: Inhibition of LCK (unknown origin).
Data set [26] concerns the target Insulin-like growth factor 1 receptor (Homo sapiens, UniProt P08069). Briefly: Inhibition of IGF1R (unknown origin).
Data set [27] has as its target Mitogen-activated protein kinase 1 (Homo sapiens, UniProt P28482). The data set can be described thus: Inhibition of ERK2 (unknown origin).
Data set [28] concerns the target Serine/threonine-protein kinase Chk1 (Homo sapiens, UniProt O14757). Briefly: Inhibition of CHK1 (unknown origin).
Data set [29] concerns the target Epidermal growth factor receptor (Homo sapiens, UniProt P00533). Briefly: Inhibition of EGFR (unknown origin).

The source made the active and inactive calls. No cut-off for these calls is given here.

Chain of Testis-specific serine/threonine-protein kinase 2 (Q96PF2 whole entry): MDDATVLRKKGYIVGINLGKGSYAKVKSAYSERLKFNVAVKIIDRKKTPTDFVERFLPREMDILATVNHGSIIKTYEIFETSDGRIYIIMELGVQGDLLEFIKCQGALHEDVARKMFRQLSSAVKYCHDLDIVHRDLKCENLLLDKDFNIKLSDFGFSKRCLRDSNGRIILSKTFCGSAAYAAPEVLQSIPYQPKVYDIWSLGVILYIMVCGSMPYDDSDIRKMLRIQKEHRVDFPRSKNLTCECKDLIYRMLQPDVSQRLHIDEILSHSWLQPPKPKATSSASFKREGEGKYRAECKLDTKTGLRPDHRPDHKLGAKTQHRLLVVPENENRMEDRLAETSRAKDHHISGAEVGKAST
Chain of Ephrin type-B receptor 4 (P54760 whole entry): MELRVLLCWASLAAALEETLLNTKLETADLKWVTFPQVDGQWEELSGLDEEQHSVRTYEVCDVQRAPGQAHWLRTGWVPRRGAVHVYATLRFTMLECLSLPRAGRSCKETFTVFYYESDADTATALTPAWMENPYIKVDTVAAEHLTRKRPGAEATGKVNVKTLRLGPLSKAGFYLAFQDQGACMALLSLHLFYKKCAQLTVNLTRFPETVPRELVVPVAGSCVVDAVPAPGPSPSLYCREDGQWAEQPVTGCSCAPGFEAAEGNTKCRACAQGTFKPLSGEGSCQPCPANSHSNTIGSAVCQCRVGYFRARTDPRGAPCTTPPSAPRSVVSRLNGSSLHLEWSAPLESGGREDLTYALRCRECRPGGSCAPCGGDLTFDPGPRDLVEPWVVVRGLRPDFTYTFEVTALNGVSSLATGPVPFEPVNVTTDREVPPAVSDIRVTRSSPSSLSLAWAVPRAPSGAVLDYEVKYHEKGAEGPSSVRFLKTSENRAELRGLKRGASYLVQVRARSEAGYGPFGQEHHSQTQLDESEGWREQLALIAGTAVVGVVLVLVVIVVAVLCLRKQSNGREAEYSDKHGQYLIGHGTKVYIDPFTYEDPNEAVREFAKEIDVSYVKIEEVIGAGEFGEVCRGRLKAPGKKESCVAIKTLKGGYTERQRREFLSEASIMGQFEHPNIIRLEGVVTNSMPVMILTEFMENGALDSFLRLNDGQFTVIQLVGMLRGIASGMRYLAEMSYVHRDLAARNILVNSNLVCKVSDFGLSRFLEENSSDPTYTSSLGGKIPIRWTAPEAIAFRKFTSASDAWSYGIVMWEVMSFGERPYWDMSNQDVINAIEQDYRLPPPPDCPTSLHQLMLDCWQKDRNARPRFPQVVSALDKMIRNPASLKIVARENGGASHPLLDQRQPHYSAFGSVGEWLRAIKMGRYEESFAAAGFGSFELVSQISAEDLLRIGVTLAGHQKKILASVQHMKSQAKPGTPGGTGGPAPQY
Chain of Serine/threonine-protein kinase Nek2 (P51955 whole entry): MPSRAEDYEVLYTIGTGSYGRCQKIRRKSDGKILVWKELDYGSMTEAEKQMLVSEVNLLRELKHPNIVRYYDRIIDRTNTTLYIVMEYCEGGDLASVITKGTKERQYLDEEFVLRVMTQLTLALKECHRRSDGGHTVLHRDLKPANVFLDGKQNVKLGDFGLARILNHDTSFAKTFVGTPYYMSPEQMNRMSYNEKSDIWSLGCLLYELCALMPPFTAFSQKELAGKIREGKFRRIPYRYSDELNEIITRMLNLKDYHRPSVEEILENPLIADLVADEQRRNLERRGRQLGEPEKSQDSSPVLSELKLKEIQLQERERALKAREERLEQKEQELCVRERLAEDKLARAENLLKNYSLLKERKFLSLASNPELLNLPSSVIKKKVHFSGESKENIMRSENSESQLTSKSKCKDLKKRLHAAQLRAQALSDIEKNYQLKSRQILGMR
Chain of Receptor-type tyrosine-protein kinase FLT3 (P36888 whole entry): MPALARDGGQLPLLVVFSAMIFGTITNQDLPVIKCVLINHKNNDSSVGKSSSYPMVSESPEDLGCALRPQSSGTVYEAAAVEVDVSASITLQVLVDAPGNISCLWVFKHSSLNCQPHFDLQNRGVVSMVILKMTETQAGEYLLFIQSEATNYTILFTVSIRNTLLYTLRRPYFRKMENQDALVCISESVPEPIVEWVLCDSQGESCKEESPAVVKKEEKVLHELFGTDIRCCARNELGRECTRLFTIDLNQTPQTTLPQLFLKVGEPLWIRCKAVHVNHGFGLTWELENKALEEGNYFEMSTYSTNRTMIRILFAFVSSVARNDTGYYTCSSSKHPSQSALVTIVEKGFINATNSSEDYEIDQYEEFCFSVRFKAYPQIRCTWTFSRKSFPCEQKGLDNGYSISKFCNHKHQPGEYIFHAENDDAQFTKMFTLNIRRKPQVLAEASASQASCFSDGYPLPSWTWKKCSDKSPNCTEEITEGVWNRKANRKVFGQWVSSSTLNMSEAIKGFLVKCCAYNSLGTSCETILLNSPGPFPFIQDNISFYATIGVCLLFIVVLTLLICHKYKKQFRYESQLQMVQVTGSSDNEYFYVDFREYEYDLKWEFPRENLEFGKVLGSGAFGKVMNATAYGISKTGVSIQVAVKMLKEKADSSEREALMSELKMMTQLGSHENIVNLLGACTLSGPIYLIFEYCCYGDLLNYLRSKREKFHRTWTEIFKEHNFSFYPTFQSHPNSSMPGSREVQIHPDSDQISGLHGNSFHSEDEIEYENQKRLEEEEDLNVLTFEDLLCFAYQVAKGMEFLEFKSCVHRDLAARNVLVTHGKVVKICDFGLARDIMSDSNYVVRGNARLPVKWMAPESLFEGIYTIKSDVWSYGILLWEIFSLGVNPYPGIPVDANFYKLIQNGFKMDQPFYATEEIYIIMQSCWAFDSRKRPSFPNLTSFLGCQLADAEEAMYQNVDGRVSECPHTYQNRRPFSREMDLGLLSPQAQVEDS
Chain of Calcium/calmodulin-dependent protein kinase type IV (Q16566 whole entry): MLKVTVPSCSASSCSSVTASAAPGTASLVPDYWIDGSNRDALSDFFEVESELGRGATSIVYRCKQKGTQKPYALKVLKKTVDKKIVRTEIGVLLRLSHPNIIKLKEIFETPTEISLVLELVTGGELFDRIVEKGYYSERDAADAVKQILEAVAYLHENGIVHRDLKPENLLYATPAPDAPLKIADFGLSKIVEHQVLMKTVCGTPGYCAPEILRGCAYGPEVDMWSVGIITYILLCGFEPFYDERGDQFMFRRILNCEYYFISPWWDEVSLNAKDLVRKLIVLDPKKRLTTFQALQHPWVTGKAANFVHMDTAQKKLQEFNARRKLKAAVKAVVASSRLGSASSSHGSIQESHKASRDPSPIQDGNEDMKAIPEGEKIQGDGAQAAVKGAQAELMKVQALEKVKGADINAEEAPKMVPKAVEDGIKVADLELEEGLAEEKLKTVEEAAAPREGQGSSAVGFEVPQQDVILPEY
Chain of Serine/threonine-protein kinase 3 (Q13188 whole entry): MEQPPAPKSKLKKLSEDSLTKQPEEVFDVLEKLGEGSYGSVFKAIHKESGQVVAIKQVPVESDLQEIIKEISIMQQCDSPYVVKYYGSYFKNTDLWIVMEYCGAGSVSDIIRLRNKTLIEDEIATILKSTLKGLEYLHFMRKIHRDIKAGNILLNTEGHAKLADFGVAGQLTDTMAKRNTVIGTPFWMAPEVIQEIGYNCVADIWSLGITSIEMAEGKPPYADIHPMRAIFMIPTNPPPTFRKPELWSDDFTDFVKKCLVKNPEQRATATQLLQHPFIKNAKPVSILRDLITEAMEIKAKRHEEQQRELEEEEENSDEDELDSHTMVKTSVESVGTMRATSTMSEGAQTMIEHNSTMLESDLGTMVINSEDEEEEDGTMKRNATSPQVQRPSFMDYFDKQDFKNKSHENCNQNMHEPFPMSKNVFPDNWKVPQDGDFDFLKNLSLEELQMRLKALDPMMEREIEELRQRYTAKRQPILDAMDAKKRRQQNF

Take `Clc1ccc(-c2ccc(-c3nccn3-c3ccc(N4CCNCC4)cc3)o2)cc1`: the IC50 (as a rule, the concentration at which inhibition is half-maximal) against Ephrin type-B receptor 4 was above 30 µM; in data set [1] it was above 30 µM; in data set [2], above 30 µM; in the data set on THP-1 it was 0.8 µM; in data set [3] it was 2.14 µM; in data set [7], 0.0255 µM. Moreover, the IC50 in data set [9], in [10], in data set [11], in data set [12], in data set [13] and in data set [14] was above 30 µM throughout. Also, the IC50 in [15] is above 15 µM; in data set [16] it was above 30 µM; in data set [17] it was above 30 µM; in data set [18], above 30 µM; in data set [19], above 20 µM; in data set [20], above 30 µM. The IC50 in data set [21], in [22], in [23], in data set [24], in [25] and in data set [26] was above 30 µM each time. For the same compound, the IC50 in [27], in [28] and in data set [29] was above 30 µM throughout. In addition, in [4], the fraction unbound was 0.028. Also, the Papp in data set [5] was found to be 5 ×10⁻⁶ cm/s. For the same compound, the AUC(0-t) (as a rule, exposure summed from dosing to a finite time, without extrapolation to infinity) at 6 h in data set [6] was found to be 13.3 µM·h. Also, in data set [8], the inhibition result was “Active”.
In the data set on THP-1, `O=C1c2oc(-c3ccc(Cl)cc3)cc2Cc2cc(N3CCNCC3)ccc2N1Cc1ccccc1-c1cncnc1` registered an IC50 of 1.49 µM. Besides, in data set [4], the fraction unbound was 0.016. Also, the Papp in data set [5] is below 0.1 ×10⁻⁶ cm/s.
